We go through 18 molecules from ChEMBL document CHEMBL1144244, “Synthesis and biological activity of enantiomeric pairs of 5-[(E)-cycloalk-2-enylidenemethyl]thiolactomycin congeners” (Bioorg Med Chem Lett, 2008).

In brackets after ≈: the same amount, converted by molar mass.

One experiment has as its system Staphylococcus aureus. The experiment is described as follows: Antibacterial activity against Staphylococcus aureus Smith by agar dilution method. Format: functional. In short, it runs like this:
(§1)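 MICs determined by agar dilution following CLSI guideline M7-A6 (2003).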

A further experiment relates to Moraxella catarrhalis. Kind of experiment: Antibacterial activity against Moraxella catarrhalis ATCC 25238 by agar dilution method. Format: functional. In short, it runs like this: as §1
Experiment [1] in a line: Inhibition of fatty acid synthase type 1 in human HepG2 cells assessed as [1-14C]acetate incorporation into cellular fatty acid. In kind it is cell-based.
A further experiment has as its system Haemophilus influenzae. The experiment is described as follows: Antibacterial activity against Haemophilus influenzae IID983 by agar dilution method. In kind it is functional. In short, it runs like this: as §1

Turning to `C=C/C(C)=C/[C@]1(C)SC(=O)C(C)=C1O`, the MIC in the experiment with Staphylococcus aureus and in the experiment on Moraxella catarrhalis was above 128 µg/mL throughout. The IC50 in experiment [1] is 0.0437 µg/mL (≈ 0.208 µM).
As to `CC1=C(O)[C@@](C)(/C=C2/C=CCCC2)SC1=O`, the MIC against Staphylococcus aureus, against Moraxella catarrhalis and against Haemophilus influenzae was above 64 µg/mL each time. Moreover, the half-maximal inhibitory concentration (IC50) in experiment [1] is above 0.08 µg/mL.
Take `C=C/C(C)=C/[C@@]1(C)SC(=O)C=C1O`: the figures for the MIC against Staphylococcus aureus, in the experiment with Moraxella catarrhalis and against Haemophilus influenzae were above 128 µg/mL, 16 µg/mL (≈ 81.5 µM) and 32 µg/mL (≈ 163 µM), respectively. The half-inhibitory concentration (IC50) in experiment [1] is above 0.08 µg/mL.
Take `C=C/C(C)=C/[C@]1(C)SC(=O)C=C1O`: the MIC in the experiment with Staphylococcus aureus and against Moraxella catarrhalis was above 128 µg/mL each time. Besides, the IC50 in experiment [1] worked out at 0.019 µg/mL (≈ 0.0968 µM).
`C[C@]1(/C=C2/C=CCCCC2)SC(=O)C=C1O`: the MIC in the experiment with Staphylococcus aureus, in the experiment with Moraxella catarrhalis and in the experiment on Haemophilus influenzae was above 64 µg/mL in each case. The IC50 in experiment [1] was found to be 0.0133 µg/mL (≈ 0.0563 µM).
For the molecule `C[C@]1(/C=C2/C=CCCC2)SC(=O)C=C1O`, the MIC in the experiment on Staphylococcus aureus, in the experiment with Moraxella catarrhalis and in the experiment on Haemophilus influenzae was above 64 µg/mL each time. Besides, the half-maximal inhibitory concentration (IC50) in experiment [1] was 0.057 µg/mL (≈ 0.256 µM).
As for `CC1=C(O)[C@](C)(/C=C2/C=C\CCCCC2)SC1=O`, the MIC in the experiment on Staphylococcus aureus was above 128 µg/mL; in the experiment with Moraxella catarrhalis, 64 µg/mL (≈ 242 µM); with Haemophilus influenzae it was above 128 µg/mL. Further, in experiment [1], the IC50 turned out to be 0.0116 µg/mL (≈ 0.0439 µM).
With `C=C1C(=O)OC(CCCCCCCC)C1C(=O)O` (stereo unspecified), the IC50 in experiment [1] worked out at 0.0074 µg/mL (≈ 0.0291 µM).
With `CC1=C(O)[C@@](C)(/C=C2/C=CCCCC2)SC1=O`, the MIC in the experiment with Staphylococcus aureus, with Moraxella catarrhalis and in the experiment with Haemophilus influenzae was above 64 µg/mL throughout. Moreover, in experiment [1], the 50% inhibitory concentration (IC50) was determined as 0.0254 µg/mL (≈ 0.101 µM).
On to `CC1=C(O)[C@](C)(/C=C2/C=CCCC2)SC1=O`, for which the MIC against Staphylococcus aureus, against Moraxella catarrhalis and with Haemophilus influenzae was above 64 µg/mL throughout. For the same molecule, the IC50 in experiment [1] was above 0.08 µg/mL.
With `C[C@]1(/C=C2/C=C\CCCCC2)SC(=O)C=C1O`, the MIC was above 128 µg/mL against Staphylococcus aureus, 128 µg/mL (≈ 511 µM) against Moraxella catarrhalis and above 128 µg/mL with Haemophilus influenzae. Also, the IC50 in experiment [1] was 0.0195 µg/mL (≈ 0.0779 µM).
Turning to `C[C@@]1(/C=C2/C=CCCC2)SC(=O)C=C1O`, the MIC in the experiment on Staphylococcus aureus, against Moraxella catarrhalis and against Haemophilus influenzae was above 64 µg/mL throughout. For the same molecule, the IC50 in experiment [1] was found to be 0.0189 µg/mL (≈ 0.085 µM).
On to `CC1=C(O)[C@@](C)(/C=C2/C=C\CCCCC2)SC1=O`, for which the MIC was above 128 µg/mL against Staphylococcus aureus, 64 µg/mL (≈ 242 µM) in the experiment with Moraxella catarrhalis and above 128 µg/mL in the experiment with Haemophilus influenzae. The concentration for half-maximal inhibition (IC50) in experiment [1] was 0.0418 µg/mL (≈ 0.158 µM).
On to `C[C@@]1(/C=C2/C=C\CCCCC2)SC(=O)C=C1O`, for which the MIC against Staphylococcus aureus is above 128 µg/mL; against Moraxella catarrhalis, 64 µg/mL (≈ 256 µM); in the experiment with Haemophilus influenzae, above 128 µg/mL. The half-inhibitory concentration (IC50) in experiment [1] amounted to 0.0246 µg/mL (≈ 0.0983 µM).
Regarding `CC1=C(O)[C@](C)(/C=C2/C=CCCCC2)SC1=O`, the MIC in the experiment with Staphylococcus aureus, in the experiment on Moraxella catarrhalis and in the experiment with Haemophilus influenzae was above 64 µg/mL in each case. Also, the IC50 in experiment [1] is 0.0149 µg/mL (≈ 0.0595 µM).
On to `C[C@@]1(/C=C2/C=CCCCC2)SC(=O)C=C1O`, for which the MIC against Staphylococcus aureus, with Moraxella catarrhalis and against Haemophilus influenzae was above 64 µg/mL each time. Moreover, the half-maximal inhibitory concentration (IC50) in experiment [1] was found to be 0.0226 µg/mL (≈ 0.0956 µM).
With `O=C(O)c1cn(C2CC2)c2cc(N3CCNCC3)c(F)cc2c1=O` [CIPROFLOXACIN], the values for the MIC against Staphylococcus aureus, in the experiment on Moraxella catarrhalis and in the experiment with Haemophilus influenzae were 0.063 µg/mL (≈ 0.19 µM), 0.031 µg/mL (≈ 0.0936 µM) and 0.008 µg/mL (≈ 0.0241 µM), respectively.
Turning to `C=C/C(C)=C/[C@@]1(C)SC(=O)C(C)=C1O` [THIOLACTOMYCIN], the MIC was determined as 128 µg/mL (≈ 609 µM) in the experiment on Staphylococcus aureus, 0.25 µg/mL (≈ 1.19 µM) in the experiment with Moraxella catarrhalis and 2 µg/mL (≈ 9.51 µM) against Haemophilus influenzae. In experiment [1], the IC50 was above 0.08 µg/mL.
